Assay outcomes: PubChem, several laboratories
Sampled rows, rich in hits. Any-hit rate of the full collection: about 3.8%.
GPR7 antag = GPR7 receptor antagonists, primary screen, cell-based, fluorescence, single concentration; inhibition, % at 4.4 µM; GPR7-expressing cells, fluorescence antagonist assay; AID 1861, 2009; 290,000 tested, 1.1% active; Neuropeptides B/W receptor type 1 (Homo sapiens), P48145; in the data active = inhibition above about 16%, passing the limit was not always enough;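 also: cells stimulated with the agonist NPW; 0% = agonist with vehicle and 100% = vehicle without agonist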
OX1R antag-1 = antagonists of human orexin 1 receptor (OX1R). Orexin/Hypocretin receptor type 1 (Homo sapiens), O43613. inhibition, % at 6.6 µM. OX1R-expressing cells, FRET antagonist read-out. 330,000 tested, 1.8% active; in the data active = inhibition mostly above about 38%, no sharp cut-off; inactive = mostly below about 40%;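 also: 0% = agonist challenge alone and 100% = reference antagonist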
Target sequence (O43613 whole entry, looked up): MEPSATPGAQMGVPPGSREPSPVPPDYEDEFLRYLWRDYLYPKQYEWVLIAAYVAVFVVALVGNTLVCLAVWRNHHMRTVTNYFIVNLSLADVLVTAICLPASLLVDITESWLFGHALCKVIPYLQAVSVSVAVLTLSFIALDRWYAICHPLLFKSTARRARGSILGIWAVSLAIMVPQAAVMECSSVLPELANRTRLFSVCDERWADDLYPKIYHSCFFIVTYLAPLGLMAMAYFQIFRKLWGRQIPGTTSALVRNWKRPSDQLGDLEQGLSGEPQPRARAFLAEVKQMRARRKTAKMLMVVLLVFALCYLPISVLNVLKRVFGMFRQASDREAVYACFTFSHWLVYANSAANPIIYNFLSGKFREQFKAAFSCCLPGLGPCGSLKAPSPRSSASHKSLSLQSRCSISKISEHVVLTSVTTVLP
MPTP inh = mitochondrial permeability transition pore inhibitors, primary screen, biochemical, isolated mouse mitochondria, absorbance. Ca2+ swelling absorbance, 30 min. inhibition, % at 10 µM. 360,000 tested, 1.4% active;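 active = inhibition of 50% or more, scaled per plate between neutral and stimulator controls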;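 also: 0% = DMSO wells given calcium and 100% = 1 mM EGTA wells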
OX1R antag-2 = OX1R (HCRTR1) antagonists, primary screen, fluorescence, CHO/OX1R cells, Fluo-8 calcium, orexin A. Orexin/Hypocretin receptor type 1 (Homo sapiens), O43613. Fluo-8 calcium fluorescence. inhibition, % at 5 µM. 330,000 tested, 0.43% active. AID 434989, 2010;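 active = inhibition above its plate's threshold, mean inhibition of all tested compounds on the plate plus 3 SD, cut at about 37% in these data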;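 also: 0% = orexin A challenge wells and 100% = SB-334867-A antagonist wells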
CHO parental Ca = ATP-evoked calcium signal inhibitors, parental CHO, primary screen, counter-screen for OX1R antagonist project, cell-based, fluorescence, Fluo-8 calcium dye; parental CHO-K1, ATP-induced calcium, Fluo-8 fluorescence; inhibition, % at 5.6 µM; 330,000 tested, 0.63% active; AID 463079, 2010;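 active = inhibition above that plate's mean sample inhibition plus 3 SD, cut at about 26% in these data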;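 also: 0% = ATP-challenged DMSO wells and 100% = DMSO wells without ATP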
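test system = CHO parental line | reagent = ATP stimulus | measured by = intracellular calcium via Fluo-8 no-wash fluorescent dye | control set = ATP and no-ATP DMSO wells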
GPR7 antag conf = GPR7 receptor antagonists, confirmation, cell-based, fluorescence, single concentration; 2,400 tested, 52% active; inhibition, % at 4.4 µM; GPR7-expressing cells, calcium fluorescence antagonist mode; shares compounds with GPR7 antag; in the data active = inhibition above about 24%;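 also: stimulated with the GPR7 agonist NPW; 0% = agonist plus vehicle and 100% = vehicle alone without agonist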
MCHR1 antagonist = MCHR1 antagonists in cells, counter-screen for GPR7 antagonist project, cell-based, fluorescence, human | shares compounds with GPR7 antag | MCHR1-expressing cells, fluorescence antagonist assay | inhibition, % at 4.4 µM | 2,400 tested, 62% active; in the data active = inhibition above about 22%;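 also: 0% = vehicle with agonist and 100% = vehicle without agonist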
An asterisk follows results filed as active.

Results for Cc1cccn2cc(COc3cccc([N+](=O)[O-])c3)nc12 ?
GPR7 antag: -17; OX1R antag-1: 42; MPTP inh: -2; OX1R antag-2: -27; CHO parental Ca: -17

Results for CN(C(=O)COC(=O)c1cc([N+](=O)[O-])ccc1N1CCOCC1)C1CCCCC1 ?
MPTP inh: -1

What do the screens show for `CN(CC(=O)Nc1cccc(Cl)c1)S(=O)(=O)c1ccc2[nH]c(=O)oc2c1`?
GPR7 antag: -2; OX1R antag-1: 16; MPTP inh: -1; OX1R antag-2: -6; CHO parental Ca: 0

Results for O=C(Cc1ccc(S(=O)(=O)N2CCCCC2)s1)Nc1ccc(F)cc1F ?
GPR7 antag: 35*; OX1R antag-1: 14; MPTP inh: 1; OX1R antag-2: -7; CHO parental Ca: -4; GPR7 antag conf: 20; MCHR1 antagonist: 19

What do the screens show for `O=C(COC(=O)[C@H](Cc1ccccc1)NC(=O)c1cccs1)Nc1ccccc1C(F)(F)F`?
GPR7 antag: 23*; OX1R antag-1: 15; MPTP inh: 0; OX1R antag-2: -16; CHO parental Ca: -19; GPR7 antag conf: 39*; MCHR1 antagonist: 32*

What do the screens show for `O=C(CN1C(=O)CSc2ccc(S(=O)(=O)N3CCOCC3)cc21)NCc1cccnc1`?
GPR7 antag: -7; OX1R antag-1: 10; MPTP inh: -1; OX1R antag-2: -10; CHO parental Ca: -19

What do the screens show for `O=C(OCC(=O)N1CCN(c2ccccc2)CC1)c1ccc(O)cc1O`?
GPR7 antag: 26*; OX1R antag-1: 19; MPTP inh: 1; OX1R antag-2: 4; CHO parental Ca: 2; GPR7 antag conf: 15; MCHR1 antagonist: 6

How did CCCc1cc(=O)oc2cc(OCC(=O)N3CCC(C(N)=O)CC3)ccc12 do in these assays?
GPR7 antag: 23*; OX1R antag-1: 11; MPTP inh: 1; OX1R antag-2: -4; CHO parental Ca: -9; GPR7 antag conf: 11; MCHR1 antagonist: 0

How did N=c1n(Cc2ccccc2Cl)c2ccccc2n1CC(O)c1ccco1 (configuration not stated) do in these assays?
GPR7 antag: 3; OX1R antag-1: 21; MPTP inh: -1; OX1R antag-2: -16; CHO parental Ca: -16

What do the screens show for `CCOCCc1c(O)nc(SCC(=O)N2CCOCC2)[nH]c1=O`?
GPR7 antag: -8; OX1R antag-1: 7; MPTP inh: 0; OX1R antag-2: -9; CHO parental Ca: 2

Results for CC(C)Cc1ccc(C(C)C(=O)Nc2nccs2)cc1 (configuration not stated) ?
GPR7 antag: 63*; OX1R antag-1: 22; MPTP inh: 1; OX1R antag-2: 49*; CHO parental Ca: 43*; GPR7 antag conf: 78*; MCHR1 antagonist: 78*

Results for COc1ccccc1NS(=O)(=O)c1cc(NC(=O)c2cccs2)ccc1N1CCCC1 ?
GPR7 antag: -14; OX1R antag-1: 23; MPTP inh: 6; OX1R antag-2: 14; CHO parental Ca: -11

What do the screens show for `CCCOc1ccc(-c2csc(N)n2)cc1[N+](=O)[O-]`?
GPR7 antag: 27*; OX1R antag-1: 24; MPTP inh: 0; OX1R antag-2: -16; CHO parental Ca: -7; GPR7 antag conf: 13; MCHR1 antagonist: 26*

How did CCOC(=O)c1ccc(NC(=O)COc2ccccc2CNCCc2ccccc2)cc1 do in these assays?
GPR7 antag: 31*; OX1R antag-1: 7; MPTP inh: 16; OX1R antag-2: -4; CHO parental Ca: -2; GPR7 antag conf: 47*; MCHR1 antagonist: 73*

What do the screens show for `CS(=O)(=O)N(CC(=O)Nc1ccc(F)c(F)c1)c1cccc([N+](=O)[O-])c1`?
GPR7 antag: 32*; OX1R antag-1: 14; MPTP inh: 4; OX1R antag-2: -17; CHO parental Ca: -8; GPR7 antag conf: 22; MCHR1 antagonist: 17

How did COc1ccc(C(CCNCc2ccc(OC(C)C)cc2)C(C)C)cc1 (configuration not stated) do in these assays?
GPR7 antag: 27*; OX1R antag-1: 9; MPTP inh: 40; OX1R antag-2: -14; CHO parental Ca: 27*; GPR7 antag conf: 51*; MCHR1 antagonist: 70*

How did O=C(O)CN1C(=O)c2cccc3c(Br)ccc1c23 do in these assays?
GPR7 antag: -17; OX1R antag-1: 12; MPTP inh: -1; OX1R antag-2: -15; CHO parental Ca: -6

Results for CC(C)C1N(C(=O)CN2CCCCC2)CCN1S(=O)(=O)c1ccccc1 (configuration not stated) ?
GPR7 antag: 27*; OX1R antag-1: 17; MPTP inh: 1; OX1R antag-2: -6; CHO parental Ca: 0; GPR7 antag conf: -9; MCHR1 antagonist: -2

Results for O=[N+]([O-])c1ccc(OCCO)nc1 ?
GPR7 antag: -10; OX1R antag-1: 23; MPTP inh: 0; OX1R antag-2: -13; CHO parental Ca: 15

What do the screens show for `Nc1ccccc1C(=O)NN=Cc1cccc([N+](=O)[O-])c1`?
MPTP inh: 0

Results for Cc1cccc(CN2CCNC2=O)c1 ?
GPR7 antag: 21*; OX1R antag-1: 9; MPTP inh: -1; OX1R antag-2: -2; CHO parental Ca: -14; GPR7 antag conf: -3; MCHR1 antagonist: -6

Results for COc1ccc(C(=O)C[n+]2cccc3cc(OC)ccc32)cc1 ?
GPR7 antag: -3; OX1R antag-1: 14; MPTP inh: -1; OX1R antag-2: -7; CHO parental Ca: 3

Results for COC(=O)c1cc(S(=O)(=O)N2CCN(c3ccc([N+](=O)[O-])cc3)CC2)c[nH]1 ?
GPR7 antag: 32*; OX1R antag-1: 12; MPTP inh: 0; OX1R antag-2: -6; CHO parental Ca: -10; GPR7 antag conf: 9; MCHR1 antagonist: 1

Results for Clc1ccc(-c2noc(CSc3nnc(Cc4cccs4)n3-c3ccccc3)n2)cc1 ?
GPR7 antag: 28*; OX1R antag-1: 28; MPTP inh: -1; OX1R antag-2: -34; CHO parental Ca: 1; GPR7 antag conf: 1; MCHR1 antagonist: 42*
